According to ChEMBL document CHEMBL2163188, “Discovery of piragliatin--first glucokinase activator studied in type 2 diabetic patients” (J Med Chem, 2012):

Target: T1, Hexokinase-4 (Homo sapiens) (UniProt P35557)
T1 sequence (whole entry): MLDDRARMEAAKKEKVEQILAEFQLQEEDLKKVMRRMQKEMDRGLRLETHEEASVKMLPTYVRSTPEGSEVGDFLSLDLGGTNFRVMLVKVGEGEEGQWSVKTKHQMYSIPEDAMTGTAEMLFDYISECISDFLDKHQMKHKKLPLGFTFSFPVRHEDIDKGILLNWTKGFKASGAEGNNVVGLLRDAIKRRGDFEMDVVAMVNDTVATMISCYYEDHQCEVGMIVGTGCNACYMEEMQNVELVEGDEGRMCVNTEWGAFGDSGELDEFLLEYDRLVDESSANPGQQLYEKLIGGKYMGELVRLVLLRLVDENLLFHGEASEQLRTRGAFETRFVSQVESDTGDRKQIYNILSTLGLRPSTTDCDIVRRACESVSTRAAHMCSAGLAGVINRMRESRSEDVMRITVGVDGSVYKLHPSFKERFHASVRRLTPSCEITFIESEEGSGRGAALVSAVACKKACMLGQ
Test: Activation of human recombinant glucokinase assessed as concentration required for 1.5 fold increase in enzymatic activity
Outline: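 Human recombinant GK; activator at fixed concentrations from ∼0.010 to 30 μM, each in duplicate, with glucose held at 5 mM. SC1.5 is the activator concentration giving a 1.5-fold rise in enzymatic activity over untreated GK. Assay CV was about 15%.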

Activity	Compound
2.37 µM	CS(=O)(=O)c1ccc([C@@H](CC2CCC(O)C2)C(=O)Nc2cnccn2)cc1Cl (mixture of isomers)
2.73 µM	CS(=O)(=O)c1ccc([C@@H](CC2CCCC2O)C(=O)Nc2cnccn2)cc1Cl (mixture of isomers)
